A selection: hits, their analogues and other compounds. The true share with any hit is near 0.89%.
V-ATPase pHluor: regulators of yeast V-ATPase proton pumping, primary screen, pHLuorin cytosolic pH fluorescence; S. cerevisiae; hit rate 0.37% among 350,000; AID 504577, 2011; response, % at 10 µM; in the data active means response mostly above about 7.3%, no sharp cut-off; inactive means mostly below about 5.4%; further: actives read high
T cell modulator: modulators of CD8 T cell-vesicle binding, primary screen, mouse 2C CD8+ T cells, flow cytometry; 2C CD8+ T cell-vesicle binding; active compounds read low; hit rate 0.068% among 330,000; response (vesicle binding), % at 7 µM;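 active means response, share of CD8 T cells binding vesicles, and their 90th percentile fluorescence all below set limits, cut at about 80% in these data, passing the limit was not always enough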;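 further: values below 100% mean blocked vesicle binding to the CD8+ T cells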
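System: murine 2C transgenic CD8+ T lymphocytes; also added: QL9-loaded Drosophila micro-vesicles; times: binding 1.5 h at 37 °C; measured by: flow cytometry, PE anti-B7-1 (FL2) versus Alexa647 anti-CD8 (FL8), PFA-fixed; control set: Peptide-free naked vesicles (low) and QL9 vesicles with 0.7% DMSO vehicle (high)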
beta cell repl: inducers of MIN6 beta-cell proliferation, primary screen, ATP luminescence, uHTS; AID 2380, 2010; MIN6 cells proliferation, ATPlite luminescence, 48 h; cells starved in 0.2% serum; 100% = growth in 10% serum; hit rate 0.29% among 330,000; proliferation, % at 10 µM;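 active means compounds whose signal lies at least 3.5 SD above the mean of all wells on their plate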
XiGFP reactiv: activators of inactive X chromosome reactivation, primary screen, imaging, XiGFP fibroblasts, GFP high-content imaging, set 2; XiGFP mouse fibroblasts, % GFP-positive cells imaging, 3 d; cells co-treated with 5-aza-dC sensitizer; scaled so ellipticine positive control = 100%; activation, % at 7.58 µM; hit rate 0.055% among 360,000;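 active means mean normalized replicate activation at least 10% and every replicate at or above 10%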
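System: 68-5-11 XiGFP fibroblast line | Buffer or medium: DMEM containing 5-aza-dC | Compound: Single point | Times: Compounds 3 days, fix/stain 15 min at room temperature | Benchmarks: Positive control ellipticine, 6 µM final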
NTR1 agonist: agonists of human NTR1, primary screen, imaging, U2OS cells, beta-arrestin-GFP, high content | Neurotensin receptor type 1 (Homo sapiens), P30989 | hit rate 0.17% among 330,000 | AID 493036, 2011 | NTR1-U2OS beta-arrestin-GFP spot imaging, agonist mode | activation, % at 20 µM;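 active means activation at or above 40% of the spot to cytoplasm intensity ratio, with at least 20 cells analyzed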
Target sequence (P30989 whole entry, looked up): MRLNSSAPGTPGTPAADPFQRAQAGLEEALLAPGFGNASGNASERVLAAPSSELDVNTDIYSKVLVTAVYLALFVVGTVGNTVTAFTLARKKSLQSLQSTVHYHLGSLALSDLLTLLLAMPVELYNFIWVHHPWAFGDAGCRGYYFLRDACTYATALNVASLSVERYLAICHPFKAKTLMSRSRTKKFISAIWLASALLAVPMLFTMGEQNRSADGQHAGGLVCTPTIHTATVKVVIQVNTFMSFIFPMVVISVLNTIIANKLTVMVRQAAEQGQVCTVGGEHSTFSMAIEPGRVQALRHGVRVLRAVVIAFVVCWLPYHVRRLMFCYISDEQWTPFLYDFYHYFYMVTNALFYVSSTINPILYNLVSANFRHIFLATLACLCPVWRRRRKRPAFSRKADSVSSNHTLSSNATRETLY
Arr AP2 block: inhibitors of beta-arrestin/AP2 binding, primary screen, biochemical, GPCR trafficking, flow cytometry; beta-arrestin 1 C-terminal peptide binding to AP2 beta2-adaptin appendage (human); FITC-arrestin peptide / GST-AP2 beads; AP2 beta2 appendage carries R879A mutation; inhibition, % at 10 µM; hit rate 0.31% among 340,000; AID 504490, 2011;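 active means inhibition above a set limit, near 3 SD of compounds lacking own fluorescence, cut at about 54% in these data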
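system = GST-tagged AP2 beta2-adaptin appendage (R879A) on 4 µm glutathione beads | reagent = FITC-labelled arrestin peptide probe, 50 nM final | schedule = compound with beads 12 min RT, then probe 1 h RT | signal = HyperCyt-sampled flow cytometry, FL1 channel, ex 488/em 535 nm | read-out = percent response from loss of bead-bound FITC fluorescence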
VATPase regulator: yeast V-ATPase proton pumping modulators, confirmation, S. cerevisiae, pH-sensitive GFP, second cherry-pick | shares compounds with V-ATPase pHluor | S. cerevisiae pHLuorin cytosolic pH, V-ATPase proton transport | response, % at 10 µM | hit rate 2% among 980 | AID 602197, 2012; in the data active means response above about 24%
Numbers stand for hits; n = inactive; x = not tested or not shown.

SMILES	V-ATPase pHluor	T cell modulator	beta cell repl	XiGFP reactiv	NTR1 agonist	Arr AP2 block	VATPase regulator
CCC(C)NCCOCCOc1ccc(C)cc1Br (centres undefined)	36	n	n	x	n	n	n
CCc1nc(SCC(=O)Nc2nccs2)c2oc3ccccc3c2n1	10	n	n	x	n	n	n
Nc1ccc(Sc2ccc([N+](=O)[O-])cc2)cc1	n	n	n	n	n	n	x
Cc1sc(NC(=O)Cc2ccc3c(c2)OCO3)nc1-c1ccc2c(c1)CCN2C(=O)c1ccccc1F	n	n	n	n	n	n	x
C[C@@H]1CCCCO[C@@H](CN(C)Cc2ccc(C(F)(F)F)cc2)[C@H](C)CN([C@H](C)CO)C(=O)c2cc(N(C)C)ccc2O1	x	x	x	n	x	x	x
Cc1cc(C)c(C(=O)COC(=O)C2CCN(c3ccc(C(F)(F)F)cn3)CC2)c(C)c1	8.6	n	n	n	n	n	n
CN1CCN(C(=O)CN(CCc2ccccc2)S(C)(=O)=O)CC1	11	n	n	x	n	n	n
Nc1cnn(C2OC(CO)C(O)C2O)c(=O)n1 (centres undefined)	7.8	n	n	n	n	n	n
COc1ccc(S(=O)(=O)N2CCN(C(=O)Cc3cccs3)CC2)cc1	n	n	n	n	n	n	x
CC(=O)Oc1ccc(N(C(C)=O)S(=O)(=O)c2ccc(C)cc2)c2ccccc12	n	n	n	n	n	n	x
C=CCn1c(O)c(N=NC(=O)OCC)c2ccccc21	n	n	n	n	n	n	n
CC(C)CC#Cc1cnc2c(c1)C(=O)N([C@@H](C)CO)C[C@H](C)[C@@H](CN(C)C(=O)c1cnccn1)O2	x	x	x	n	x	x	x
CCN1CCN(C(=O)CN(CCc2ccccc2)S(C)(=O)=O)CC1	n	n	n	x	n	n	x
O=C(NNc1nc2ccccc2s1)c1ccc(F)cc1	5.8	n	n	n	n	n	n
NNC(=O)COc1cccc(C(F)(F)F)c1	11.9	n	n	n	n	n	n
Cn1cccc1CC(=O)NNC(=S)Nc1ccc(Cl)cc1Cl	16	n	n	n	n	n	n
OCCN(CCO)Cc1csc2ccccc12	12	n	n	x	n	n	n
C[C@H](CO)N1C[C@H](C)[C@@H](CN(C)Cc2ccc(Cl)c(Cl)c2)Oc2ccc(NC(=O)Nc3ccc4c(c3)OCO4)cc2C1=O	x	x	x	n	x	x	x
CCC(=O)N1[C@H](CO)[C@H](c2ccc(C3=CCCCC3)cc2)[C@@H]1CN(C)C(C)=O	x	x	x	n	x	x	x
C[C@@H]1CN([C@@H](C)CO)C(=O)Cc2cc(NS(=O)(=O)c3cccs3)ccc2O[C@@H]1CN(C)Cc1ccc(Oc2ccccc2)cc1	x	x	x	n	x	x	x
N#Cc1cccc(C(=O)OCC(=O)N2CCCc3ccccc32)c1	9.2	n	n	n	n	n	n
COc1ccc2c3c(n(C)c2c1)[C@@H](CO)N(C(=O)C1CCOCC1)CC31CCN(Cc2cccc(F)c2)CC1	x	x	x	n	x	x	x
CC(C)CC1C(=O)N(Cc2cn(CCC3OCCCO3)nn2)CCS(=O)(=O)N1Cc1ccc(-c2ccc(F)cc2)cc1 (centres undefined)	5.5	x	x	n	x	x	n
CC(C)NC(=O)COc1ccccc1C#N	14	n	n	n	n	n	n
COc1ccc(S(=O)(=O)Nc2ccc3c(c2)CC(=O)N([C@@H](C)CO)C[C@H](C)[C@@H](CN(C)C(=O)Nc2ccc(F)cc2)O3)cc1	x	x	x	n	x	x	x
CN(C)c1ccc(C(=O)/C=C/c2ccccc2)cc1	n	n	n	n	n	x	x

Assay outcomes as filed in PubChem BioAssay.
